Results from ChEMBL document CHEMBL1145053, “Stereoselective synthesis and structure-activity relationship of novel ceramide trafficking inhibitors. (1R,3R)-N-(3-hydroxy-1-hydroxymethyl-3-phenylpropyl)dodecanamide and its analogues” (J Med Chem, 2003).
Several values for one entry are separate records, joined by “and”; a condition that tells them apart may be missing. Equal values may be shown once.

System: CHO
Assay: Effect of compound on de novo synthesis of sphingomyelin (SM) by metabolic labeling of lipids in CHO cells with radioactive serine at 1 uM
Assay type: functional, Cricetulus griseus
Conditions: not given
Method in brief: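 CHO-K1 subconfluent monolayers preincubated in serum-free medium with compound at 1 μM, 0.01% (v/v) DMSO, 4 °C for 15 min. L-[14C]serine (0.75 μCi) then added, 33 °C for 2 h. Lipids extracted, TLC-separated, labeled SM quantified by imaging analyzer and normalized to lysate protein. Reported as % of DMSO-only control; mean ± SD, n = 3.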

Going from `CCCCCCCCCCCC(=O)N[C@@H](CO)[C@H](O)[C@@H](O)c1ccccc1` to `CCCCCCCCCCCC(=O)N[C@@H](CO)[C@@H](O)[C@@H](O)c1ccccc1`, the “Sphingomyelin synthesis, % of control” value rises from 28% to 57%.

Going from `CCCCCCCCCCCC(=O)N[C@@H](COC)C[C@@H](O)c1ccccc1` to `CCCCCCCCCCCC(=O)N[C@@H](COC)C[C@@H](OC)c1ccccc1`, the “Sphingomyelin synthesis, % of control” value rises from 79% to 130%.

Compared with `CCCCCCCCCCCC(=O)N[C@@H](CO)[C@@H](O)[C@H](O)c1ccccc1`, `CCCCCCCCCCCC(=O)N[C@@H](CO)[C@H](O)[C@H](O)c1ccccc1` is lower in “Sphingomyelin synthesis, % of control” value: 40% for the first, 17% for the second.

With `CCCCCCCCCCCC(=O)N[C@@H](CO)C[C@@H](OC)c1ccccc1` the “Sphingomyelin synthesis, % of control” value was 119%.

With `CCCCCCCCCCCC(=O)N[C@@H](CO)C[C@@H](O)c1ccccc1` the “Sphingomyelin synthesis, % of control” value was 8.2% and 4%.

System: CHO
Assay: Inhibitory concentration on de novo synthesis of sphingomyelin (SM) by metabolic labeling of lipids in CHO cells with radioactive serine
Assay type: functional, cell-based
Conditions: Cricetulus griseus
Method in brief: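 Compound tested at 0 to 1 μM in serum-free medium containing 0.01% (v/v) DMSO. Subconfluent CHO-K1 monolayers were preincubated at 4 °C for 15 min, then pulsed with L-[14C]serine (0.75 μCi) at 33 °C for 2 h. Labeled SM was separated by TLC, imaged, and normalized to cell protein. IC50 came from […] of a single assay series.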

Compared with `CCCCCCCCCCCCCCC(=O)N[C@@H](CO)C[C@@H](O)c1ccccc1`, `CCCCCCCCCCCCCCCC(=O)N[C@@H](CO)C[C@@H](O)c1ccccc1` is higher in IC50: 90 nM for the first, greater than 1000 nM for the second.

Going from `CCCCCCCCCC(=O)N[C@@H](CO)C[C@@H](O)c1ccccc1` to `CCCCCCCCCCC(=O)N[C@@H](CO)C[C@@H](O)c1ccccc1`, the IC50 falls from 300 nM to 110 nM (2.7-fold).

`CCCCCCCCCCCC(=O)N[C@@H](CO)C[C@@H](O)c1ccccc1` and `CCCCCCCCCCCCC(=O)N[C@@H](CO)C[C@@H](O)c1ccccc1` are within 1.5-fold of each other in IC50: 70 nM for the first, 50 nM for the second.

`CCCCCCCCCCCCCCCCCC(=O)N[C@@H](CO)C[C@@H](O)c1ccccc1` and `CCCCCCCCCCCCCCCCC(=O)N[C@@H](CO)C[C@@H](O)c1ccccc1` cannot be ordered by IC50: greater than 1000 nM for the first, greater than 1000 nM for the second.

In the case of `CCCCCCCCCCCCCC(=O)N[C@@H](CO)C[C@@H](O)c1ccccc1`, the IC50 is reported as 70 nM.
